Screens from PubChem BioAssay.
Hits are enriched below; roughly 3.5% of the tested compounds scored in any of these assays.
MrgX1 antag: antagonists of human MrgX1 receptor, primary screen, HEK293 cells, Fluo-4 calcium flux | AID 588676, 2011 | Mas-related G-protein coupled receptor member X1 (Homo sapiens), Q96LB2 | hit rate 1.3% among 310,000 | BAM8-22 antagonism; hits give low values | B-score at 10 µM;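 active = calcium-response B-score plate-corrected more than 3 library SD below zero, starting fluorescence within 5 deviations, no agonist response on first addition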;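 note: peak minus trough fluorescence over baseline after final BAM8-22 challenge near maximal dose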
Target sequence (Q96LB2 whole entry, looked up): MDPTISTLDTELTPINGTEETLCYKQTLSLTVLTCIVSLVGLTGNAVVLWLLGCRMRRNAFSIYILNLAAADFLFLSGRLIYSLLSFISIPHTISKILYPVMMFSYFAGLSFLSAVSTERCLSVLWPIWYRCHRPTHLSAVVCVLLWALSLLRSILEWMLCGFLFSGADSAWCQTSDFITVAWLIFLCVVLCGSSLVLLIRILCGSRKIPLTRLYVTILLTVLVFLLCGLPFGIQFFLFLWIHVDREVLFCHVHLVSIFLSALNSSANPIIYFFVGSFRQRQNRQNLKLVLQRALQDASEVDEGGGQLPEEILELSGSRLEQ
RGS4 block: RGS4 inhibitors, primary screen, cell-based, HEK293 M3R inducible RGS4, calcium flux. Regulator of G-protein signaling 4 (Homo sapiens), P49798. Fluo-4 calcium flux; hits give high values; triggered by carbachol at its EC20. B-score at 10 µM. hit rate 0.45% among 310,000. AID 463165, 2010;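 active = B-score, a plate-corrected calcium signal, over three deviations above library mean, with baseline fluorescence within five deviations of library mean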;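 note: RGS4 expression induced by doxycycline in cells with stable M3 receptor; B-score is computed from the integrated fluorescence ratio over baseline after carbachol; higher B-score means a larger calcium signal and so more RGS4 inhibition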
Target sequence (P49798 whole entry, looked up): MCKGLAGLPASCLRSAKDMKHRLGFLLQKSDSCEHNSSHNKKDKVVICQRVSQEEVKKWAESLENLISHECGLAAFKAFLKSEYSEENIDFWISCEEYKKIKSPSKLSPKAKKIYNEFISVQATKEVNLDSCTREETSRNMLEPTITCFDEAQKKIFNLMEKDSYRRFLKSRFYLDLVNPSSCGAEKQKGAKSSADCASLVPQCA
MrgX1 ag: agonists of human MrgX1 receptor, primary screen, HEK293 cells, Fluo-4 calcium flux | B-score at 10 µM | AID 588627, 2011 | Fluo-4 calcium fluorescence, agonist mode; hits give high values | hit rate 0.44% among 310,000;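 active = calcium response B-score plate-corrected fluorescence ratio at least 3 library SD, with starting fluorescence B-score inside 5 SD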
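Material – MrgX1-expressing HEK293 cells · Input – 15,000 cells seeded per well · Dosing – compound as first of three additions · Times – overnight seeding, then 1 h dark dye loading · Measured by – kinetic Fluo-4 NW fluorescence of intracellular calcium · Read-out – B-scored fluorescence response ratio · Benchmarks – positive and negative control wells on each plate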
RGS4 act: RGS4 potentiators or activators, primary screen, cell-based, HEK293 M3R inducible RGS4, calcium flux; carbachol calcium flux Fluo4; hits give low values; B-score at 10 µM; hit rate 0.92% among 310,000;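 active = B-score of the integrated calcium signal more than 4 SD below the library mean, with starting fluorescence not abnormally high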;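 note: negative B-score means reduced calcium response which marks RGS4 activation or potentiation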
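System: HEK293 FlpIn-TREx cells, stable M3R, doxycycline-inducible RGS4. Timing: overnight RGS4 induction, 30 min dye load 37 °C, 20 min compound RT. Also added: carbachol, ECmax concentration. Measured by: Fluo4 fluorescence kinetic imaging of calcium. Evaluation: integrated calcium ratio converted to B score.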
MrgX1 PAM: positive allosteric modulators of MrgX1, primary screen, HEK293 cells, Fluo-4 calcium flux. hit rate 0.63% among 310,000. FDSS; hits give high values. Mas-related G-protein coupled receptor member X1 (Homo sapiens), Q96LB2. B-score at 10 µM;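 active = plate-corrected calcium response at least 3 library SD above typical, normal starting fluorescence, not activating the receptor alone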;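 note: compound read alongside a low EC10 to EC30 dose of BAM8-22 agonist; peak minus trough fluorescence over baseline measured at the second addition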
RGS4 inh valid: enhanced carbachol calcium response, M3R/RGS4 cells, RGS4 inhibitor project, cell-based, validation screen, HEK293 M3R/RGS4, calcium flux | shares compounds with RGS4 block | carbachol calcium Fluo-4 fluorescence; carbachol added at its EC20; 0 = buffer wells, 100 = carbachol control | calcium response, % at 10 µM | hit rate 65% among 1,700;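 active = duplicate-averaged calcium response above the buffer-only control mean plus 5 SD of those controls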;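 note: integrated fluorescence ratio F max minus min over baseline F0; higher response in RGS4-induced cells means RGS4 inhibition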
RGS4 uninduced: carbachol calcium response in non-induced M3R cells, confirmation, counter-screen for RGS4 inhibitor project, cell-based, HEK293 M3R. shares compounds with RGS4 block. carbachol calcium Fluo-4; submaximal (EC20) carbachol stimulus; buffer wells 0%, carbachol control wells 100%. activity (percent), % at 10 µM. hit rate 20% among 1,900. AID 493000, 2010; call rule not given here;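 note: RGS4 induction absent so cells express M3R without RGS4; higher means more calcium signal and flags a non-specific hit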
RGS4 inh ctr2: second counter-screen for RGS4 inhibitors: non-induced cells without carbachol. shares compounds with RGS4 block. HEK293 M3R/RGS4 non-induced, Fluo-4 calcium, no carbachol; normalised: buffer wells 0%, carbachol wells 100%. calcium response (agonist-mode artifact), % at 10 µM. hit rate 22% among 1,900. AID 493001;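 active = duplicate-averaged calcium rise in uninduced cells above buffer wells' mean plus 5 SD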
* hit, by the source's call.

What do the screens show for `Nc1nc(Cl)nc2c1ncn2[C@@H]1O[C@H](CO)[C@@H](O)[C@H]1O`?
MrgX1 antag: inactive; RGS4 block: 9.78*; MrgX1 ag: inactive; RGS4 act: inactive; MrgX1 PAM: inactive; RGS4 inh valid: 47.0%*; RGS4 uninduced: 78.5%*; RGS4 inh ctr2: inactive

How did Cc1cccc(N2C(=O)N3[C@@H]4c5ccccc5OC[C@@H]4[C@@H](c4ccccc4)[C@]3(C)C2=O)c1 do in these assays?
MrgX1 antag: inactive; RGS4 block: inactive; MrgX1 ag: inactive; RGS4 act: inactive; MrgX1 PAM: inactive; RGS4 inh valid: inactive; RGS4 uninduced: inactive; RGS4 inh ctr2: inactive

Results for COc1ccc(C(=O)Nc2ccnn2C2CCN(CCC(C)c3ccc(C)o3)CC2)cc1 (centres undefined) ?
MrgX1 antag: inactive; RGS4 block: inactive; MrgX1 ag: inactive; RGS4 act: inactive; MrgX1 PAM: inactive

How did N#Cc1c(NC(=O)c2ccc(Cn3cc(Br)cn3)o2)sc2c1CCCCC2 do in these assays?
MrgX1 antag: inactive; RGS4 block: inactive; MrgX1 ag: inactive; RGS4 act: inactive; MrgX1 PAM: inactive

Results for CCOC(=O)[C@@H]1[C@H]2COc3ccccc3[C@H]2N2C(=O)N(c3ccc(C)cc3)C(=O)[C@]12C ?
MrgX1 antag: inactive; RGS4 block: inactive; MrgX1 ag: inactive; RGS4 act: inactive; MrgX1 PAM: inactive; RGS4 inh valid: inactive; RGS4 uninduced: inactive; RGS4 inh ctr2: inactive

Results for O=C(O)CCN1C(=O)/C(=C\c2ccc(-c3nc4ccccc4s3)o2)SC1=S ?
MrgX1 antag: inactive; RGS4 block: inactive; MrgX1 ag: inactive; RGS4 act: inactive; MrgX1 PAM: inactive; RGS4 inh valid: inactive; RGS4 uninduced: inactive; RGS4 inh ctr2: 53.5%*

Results for CCCN(CC(=O)Nc1ccccc1C)C(=O)c1ccc(Cl)c(S(=O)(=O)N2CCCC2)c1 ?
MrgX1 antag: inactive; RGS4 block: inactive; MrgX1 ag: inactive; RGS4 act: inactive; MrgX1 PAM: inactive

How did CC1Cc2ccccc2N1Cc1nc2scc(-c3cccs3)c2c(=O)[nH]1 (centres undefined) do in these assays?
MrgX1 antag: inactive; RGS4 block: 9.3*; MrgX1 ag: inactive; RGS4 act: inactive; MrgX1 PAM: inactive; RGS4 inh valid: inactive; RGS4 uninduced: inactive; RGS4 inh ctr2: inactive

What do the screens show for `O=C(Nc1cccn(Cc2c(Cl)cccc2Cl)c1=O)c1c(Cl)cccc1Cl`?
MrgX1 antag: inactive; RGS4 block: inactive; MrgX1 ag: inactive; RGS4 act: inactive; MrgX1 PAM: inactive

How did COc1ccc(CNC(=O)C(C#N)c2nc3ccccc3nc2N2CCN(C)CC2)cc1 (centres undefined) do in these assays?
MrgX1 antag: inactive; RGS4 block: inactive; MrgX1 ag: inactive; RGS4 act: inactive; MrgX1 PAM: inactive

What do the screens show for `Cc1ccc(C2C(C#N)=C(N)Oc3cc(C)oc(=O)c32)o1` (centres undefined)?
MrgX1 antag: inactive; RGS4 block: 7.26*; MrgX1 ag: inactive; RGS4 act: inactive; MrgX1 PAM: inactive; RGS4 inh valid: 21.5%*; RGS4 uninduced: inactive; RGS4 inh ctr2: inactive

How did Cc1cc2cc(C)c(NCCNC(=O)c3cccc(F)c3)nc2cc1C do in these assays?
MrgX1 antag: inactive; RGS4 block: 5.3*; MrgX1 ag: inactive; RGS4 act: inactive; MrgX1 PAM: inactive; RGS4 inh valid: inactive; RGS4 uninduced: inactive; RGS4 inh ctr2: inactive

How did CC1=NN(c2ccc(F)cc2)C(=O)C1C(c1cccc(O)c1)c1c(C)[nH]n(-c2ccc(F)cc2)c1=O (centres undefined) do in these assays?
MrgX1 antag: inactive; RGS4 block: 9.66*; MrgX1 ag: inactive; RGS4 act: inactive; MrgX1 PAM: inactive; RGS4 inh valid: 13.0%*; RGS4 uninduced: inactive; RGS4 inh ctr2: inactive

How did O=[n+]1cc(-c2cccc3ccccc23)n([O-])c2c1CCC2 do in these assays?
MrgX1 antag: inactive; RGS4 block: 4.86*; MrgX1 ag: inactive; RGS4 act: inactive; MrgX1 PAM: inactive; RGS4 inh valid: inactive; RGS4 uninduced: inactive; RGS4 inh ctr2: inactive

Results for CCN1CCN(c2oc(COc3ccc(Cl)cc3)nc2C#N)CC1 ?
MrgX1 antag: inactive; RGS4 block: inactive; MrgX1 ag: inactive; RGS4 act: inactive; MrgX1 PAM: inactive

What do the screens show for `O=[N+]([O-])c1ccc(-c2ccc(/C=N/Nc3nc(N4CCCCC4)nc(N4CCCCC4)n3)o2)cc1`?
RGS4 block: inactive; RGS4 act: inactive

How did CCCCC1=CC2=C(c3ccco3)C(=O)C(C)(OC(=O)c3ccc(OC)cc3)C(=O)C2=CN1CCOC (centres undefined) do in these assays?
MrgX1 antag: inactive; RGS4 block: 4.91*; MrgX1 ag: inactive; RGS4 act: inactive; MrgX1 PAM: inactive; RGS4 inh valid: 22.0%*; RGS4 uninduced: 33.5%*; RGS4 inh ctr2: inactive

What do the screens show for `COc1ccc(-c2csc(Nc3cc(C)ccn3)n2)cc1C`?
MrgX1 antag: inactive; RGS4 block: 9.77*; MrgX1 ag: inactive; RGS4 act: inactive; MrgX1 PAM: inactive; RGS4 inh valid: 34.0%*; RGS4 uninduced: 39.0%*; RGS4 inh ctr2: inactive

How did CCC(c1nnnn1Cc1ccc(F)cc1)N(CCCO)Cc1cc2cc3c(cc2[nH]c1=O)OCO3 (centres undefined) do in these assays?
MrgX1 antag: inactive; RGS4 block: inactive; MrgX1 ag: inactive; RGS4 act: inactive; MrgX1 PAM: inactive

How did CC(=O)Nc1ccc(-c2cc(NC(C)=O)n(-c3ccccc3)n2)cc1 do in these assays?
MrgX1 antag: inactive; RGS4 block: inactive; MrgX1 ag: inactive; RGS4 act: inactive; MrgX1 PAM: inactive
